This is a sample that favours compounds with a hit; in the whole collection about 4.6% have one here.
GPR7 antagonist: human neuropeptides B/W receptor 1 antagonism; AID 1861; actives 1.1% (n = 290,000); GPR7-expressing cells, fluorescence antagonist assay; inhibition, % at 4.4 µM; P48145; in the data active = inhibition above about 16%, passing the limit was not always enough;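 also: cells stimulated with the agonist NPW; 0% = agonist with vehicle and 100% = vehicle without agonist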
CHO parental Ca: counter-screen: ATP calcium response change in parental CHO cells. parental CHO-K1, ATP-induced calcium, Fluo-8 fluorescence. inhibition, % at 5.6 µM. actives 0.63% (n = 330,000). AID 463079;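 active = inhibition above that plate's mean sample inhibition plus 3 SD, cut at about 26% in these data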;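 also: 0% = ATP-challenged DMSO wells and 100% = DMSO wells without ATP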
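material = parental CHO cells | also added = ATP as calcium-mobilizing challenge | dosing = single point at 5.6 µM | detection = intracellular calcium via Fluo-8 no-wash fluorescent dye | read-out = % inhibition | benchmarks = low control ATP plus DMSO, high control DMSO only | repeats = one well per compound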
TAAR1 antagonist: antagonists of human TAAR1. actives 1.5% (n = 360,000). Q96RJ0. CHO RD-HGA16 TAAR1, Fluo-8 calcium fluorescence, antagonist. inhibition, % at 3 µM;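 active = inhibition above a per-plate cutoff, the mean inhibition of test compounds on that plate plus 3 SD, cut at about 49% in these data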;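 also: 0% = DMSO plus EC80 beta-PEA response and 100% = DMSO alone without agonist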
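Assay system: RD-HGA16 CHO cells with stable hTAAR1 and Gα16 / Reagent: EC80 β-phenethylamine stimulus / Doses: 3 µM, single point / Timing: dye loading 75 min at 37 °C, then 30 min room temperature / Measured by: Fluo-8 intracellular calcium dye fluorescence, real-time kinetic reads / Controls: vehicle wells and EC80 agonist wells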
OX1R antag-1: human HCRTR1 antagonism. CHO/OX1R cells, Fluo-8 calcium fluorescence, orexin A. inhibition, % at 5 µM. actives 0.43% (n = 330,000). AID 434989;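 active = inhibition above its plate's threshold, mean inhibition of all tested compounds on the plate plus 3 SD, cut at about 37% in these data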;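 also: 0% = orexin A challenge wells and 100% = SB-334867-A antagonist wells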
Target sequence (O43613 whole entry, looked up): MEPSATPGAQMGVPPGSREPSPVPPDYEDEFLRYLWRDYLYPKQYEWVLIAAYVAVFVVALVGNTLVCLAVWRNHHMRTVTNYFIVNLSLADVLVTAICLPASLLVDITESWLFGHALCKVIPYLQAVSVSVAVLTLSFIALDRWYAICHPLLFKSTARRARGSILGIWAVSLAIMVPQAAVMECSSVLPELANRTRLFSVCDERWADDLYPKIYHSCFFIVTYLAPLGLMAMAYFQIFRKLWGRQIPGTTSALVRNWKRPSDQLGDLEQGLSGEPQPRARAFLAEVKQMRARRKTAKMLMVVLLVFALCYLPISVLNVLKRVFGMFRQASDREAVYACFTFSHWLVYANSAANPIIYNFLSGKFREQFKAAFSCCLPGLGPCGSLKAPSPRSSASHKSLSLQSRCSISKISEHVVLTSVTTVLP
OX1R antag-2: antagonists of human orexin 1 receptor (OX1R); OX1R-expressing cells, FRET antagonist read-out; actives 1.8% (n = 330,000); O43613; inhibition, % at 6.6 µM; in the data active = inhibition mostly above about 38%, no sharp cut-off; inactive = mostly below about 40%;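 also: 0% = agonist challenge alone and 100% = reference antagonist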
TAAR1 agonist: agonists of human TAAR1. CHO RD-HGA16 TAAR1, Fluo-8 calcium fluorescence; vehicle wells 0%, saturating PEA agonist 100%. activation, % at 3 µM. actives 0.99% (n = 360,000). AID 624467;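 active = activation above the mean activation of all test compounds in the run plus 3 SD, cut at about 38% in these data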
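Repeats: no replicates (n 1) | Material: CHO-derived RD-HGA16 cells with stable Gα16 and human TAAR1 | Technique: Kinetic Fluo-8 calcium fluorescence | Schedule: 17-24 h seeding, 75 min 37 °C dye, 30 min RT | Evaluation: % activation from peak over basal fluorescence ratio, DMSO-to-PEA scaled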
Starred values were filed as active, the others as inactive; / = not tested or not shown.

SMILES | GPR7 antagonist | CHO parental Ca | TAAR1 antagonist | OX1R antag-1 | OX1R antag-2 | TAAR1 agonist
COc1ccccc1/C=C(/NC(=O)c1ccccc1)C(=O)NCCN1CCOCC1 | -12 | -1 | 0 | -16 | 5 | 0
O=C(/C=C/c1ccc(Cl)cc1)Nc1ccc(N2CCOCC2)cc1 | -7 | -13 | -8 | -20 | 20 | 0
O=C(Nc1cccc2ncccc12)c1ccc([N+](=O)[O-])o1 | 0 | 4 | -12 | 0 | 70* | 1
Cc1ccc(-c2nnc(Nc3ccccc3)c3ccccc23)cc1S(=O)(=O)NCC1CCCO1 (configuration not stated) | -12 | 29* | 58* | 66* | 12 | 17
CC(=O)N1/C(=C/c2ccc(N(C)C)cc2)C(=O)c2ccccc21 | 28* | / | 17 | / | / | 11
COc1ccc(CNC(=O)C(C)N2C(=O)NC(c3ccccc3)(c3ccccc3)C2=O)cc1 (configuration not stated) | / | -33 | -1 | 16 | 35* | 19
Cn1cc(CC(=O)Nc2ccc(Nc3cccnc3)cc2)c2ccccc21 | / | / | 5 | / | / | 5
C[C@H](O)[C@@H]1C(=O)N2CCc3c([nH]c4c(-c5ccccc5)cccc34)[C@@H]2C[C@@H]1N(C)C(=O)c1ccccc1F | / | / | 18 | / | / | 10
Cc1ccc(C)c(C(=O)COC(=O)c2nn(C)c(=O)c3ccccc23)c1 | / | -27 | 41 | -1 | 33* | 6
CC(=O)C1=C(C)N(Cc2ccc(Cl)cc2)C(=S)NC1c1ccc(Cl)cc1 (configuration not stated) | / | / | 16 | / | / | 2
O=C(NCc1ccccc1)C1CCCN(S(=O)(=O)c2cccc3nsnc23)C1 (configuration not stated) | -9 | -30 | 0 | -30 | 24 | 1
CCCCOC(=O)Cn1c(-c2ccccc2)nc2ccccc2c1=O | -8 | -21 | -21 | -44 | 20 | 1
O=C(O)c1cccc(-c2ccc(/C=N/Nc3ccc([N+](=O)[O-])cc3)o2)c1 | 11 | 33* | 57* | 54* | 12 | 44*
COc1ccc(-c2cc(-c3c(O)c(OC)c4occc4c3OC)[nH]n2)cc1OC | -13 | -18 | 5 | 62* | 70* | -2
O=c1c2ccccc2nc(/C=C/c2cccc([N+](=O)[O-])c2)n1CCO | -9 | -5 | 9 | -21 | 19 | 14
Cn1ccsc1=NC(=O)c1ccc([N+](=O)[O-])o1 | -6 | -3 | -25 | -2 | 105* | 3
COc1ccc(NC(=O)c2cc(-c3ccncc3)nc3ccccc23)c(OC)c1 | / | -25 | 42 | -34 | 7 | 12
CCC1CCCCN1S(=O)(=O)c1ccc(S(=O)(=O)N(Cc2cccs2)C2CC2)cc1 (configuration not stated) | 8 | 25 | -9 | 54* | 29 | 1
COCCNC(=O)C1CCCN(Cc2cccc(C#N)c2)CC1 (configuration not stated) | / | / | -8 | / | / | 1
CCC1CCCCN1S(=O)(=O)c1ccc(S(=O)(=O)N(Cc2ccccn2)CC2CCCO2)cc1 (configuration not stated) | 6 | -26 | -10 | -20 | 17 | 2
CCN(CC)c1ccc(NC(=O)Nc2ccccc2)cc1 | 1 | -7 | 50* | -9 | 8 | 25
CC(OC(=O)c1ccc([N+](=O)[O-])s1)C(=O)NC1CCCCC1C (configuration not stated) | / | -17 | -3 | -5 | 38* | 0
CC1CCCC(C)N1C(=O)Cn1cnc2cc([N+](=O)[O-])ccc2c1=O (configuration not stated) | -8 | -24 | 17 | -13 | 114* | 2
O=C(Nc1ccc(Cl)cc1)C1CCCCN1S(=O)(=O)c1ccccc1 (configuration not stated) | / | 6 | -4 | 20 | 28* | 3
O=C(C(Cc1ccccc1)n1cccc1)N1CCCCC1 (configuration not stated) | -3 | -11 | -12 | -7 | 16 | -2
SMILES | GPR7 antagonist | CHO parental Ca | TAAR1 antagonist | OX1R antag-1 | OX1R antag-2 | TAAR1 agonist
COP(=O)(OC)C(Nc1ccc([N+](=O)[O-])cc1)c1ccccc1 (configuration not stated) | 8 | -19 | -1 | -7 | 11 | 3
Cc1c(NC(=O)/C(C#N)=C/c2ccc(-c3cccc(Cl)c3)o2)c(=O)n(-c2ccccc2)n1C | 6 | -30 | -19 | 6 | 75* | 2
Cc1cccnc1NC(=S)NC(=O)c1oc2ccccc2c1C | -8 | -11 | 5 | -7 | 15 | -3
O=[N+]([O-])c1cccc(N=NN(CCO)c2cccc([N+](=O)[O-])c2)c1 | 5 | 10 | 51* | -8 | 57 | 8
COc1cccc(CC(=O)OCC(=O)NNC(=O)c2ccc([N+](=O)[O-])cc2)c1 | -5 | -9 | -33 | -11 | 60* | -1
COc1c(OC)c(O)c2c(=O)c(O)c(-c3ccccc3)oc2c1OC | 0 | -30 | 0 | 8 | 57* | 7
COC(=O)/C=C1\Nc2ccc(Cl)cc2C(=O)NC1=O | / | / | -16 | / | / | 0
O=C1NC(c2ccc(Br)cc2)c2c(-c3ccccc3)n[nH]c21 (configuration not stated) | / | / | -8 | / | / | -1
O=C(c1ccc([N+](=O)[O-])cc1)N(c1ccccn1)c1ccccn1 | 2 | 1 | -9 | -11 | 74* | 4
O=C(N/N=C/c1cccs1)c1cc(-c2ccc(Cl)s2)[nH]n1 | -10 | -4 | 11 | 9 | 59* | 5
Cc1cc(C)nc(-n2nc(C)c(Br)c2Nc2ccc(Br)cc2)n1 | 2 | -24 | -10 | -39 | 11 | 10
O=C(COC(=O)Cc1ccccc1[N+](=O)[O-])NNC(=O)c1ccc([N+](=O)[O-])cc1 | / | -5 | -11 | -13 | 36* | 3
CSc1nnc(N2C(=O)C(O)=C(C(=O)c3ccco3)C2c2ccc(F)cc2)s1 (configuration not stated) | -6 | 32 | -32 | 37 | 6 | 3
CN1c2ccsc2C(O)=C(C(=S)Nc2ccc(F)c(Cl)c2)S1(=O)=O | 2 | -11 | 10 | -5 | 50* | 9
O=C(O)c1cc2ccccc2c(N=Nc2cccnc2)c1O | -17 | -8 | / | -12 | 74* | /
COc1cccc(CNC(=O)C(C)n2ccc3cc(S(=O)(=O)N4CCCCCC4)ccc32)c1 (configuration not stated) | 4 | -6 | -2 | -5 | 12 | 0
CCOC(=O)c1cc(-c2ccc(Cl)cc2)nc2c1c(C)nn2CCC#N | 3 | -8 | 19 | -27 | 29 | 5
CC(C)c1ccc(/C=C/C(=O)NC(=S)NN2CCOCC2)cc1 | -9 | / | -14 | / | / | 3
O=C(Nc1ccc(F)cc1)C(c1cccc(F)c1)N1CCN(Cc2c(F)cccc2Cl)CC1 (configuration not stated) | / | / | -28 | / | / | -1
